Laboratory results from ChEMBL document CHEMBL4376901, “Azo-PROTAC: Novel Light-Controlled Small-Molecule Tool for Protein Knockdown” (J Med Chem, 2020).
Calls of active or inactive are those of the source. No cut-off for these calls is given here.

Key:
[1] = Drug metabolism assessed as photoisomerization to cis-isomer after exposure to UV-C light and measured after 1 hr by UV-visible absorption spectra analysis
[2] = Drug metabolism assessed as photoisomerization to cis-isomer after exposure to white light light up to 240 mins by UV-visible absorption spectra analysis
[3] = Half life for spontaneous thermal relaxation under dark condition at 25 degC; assay type: physicochemical
[4] = Stability in presence of 20 mM of GSH reduced in DMSO/PBS buffer (1:1) solution incubated for 48 hrs; assay type: physicochemical
K562 [5] = assay: Antiproliferative activity against human K562 cells assessed as inhibition of cell proliferation incubated for 48 hrs by CCK8 assay; assay type: functional, cell-based; conditions: K562, 48 h
K562 [6] = assay: Cytotoxicity against human K562 cells assessed as inhibition of cell viability incubated for 48 hrs by Cell-titer-Glo luminescent cell viability assay; assay type: functional, cell-based; conditions: K562, 48 h
A549 = assay: Cytotoxicity against human A549 cells assessed as inhibition of cell viability incubated for 48 hrs by Cell-titer-Glo luminescent cell viability assay; assay type: functional, cell-based
HCT-116 = assay: Cytotoxicity against human HCT116 cells assessed as inhibition of cell viability incubated for 48 hrs by Cell-titer-Glo luminescent cell viability assay; assay type: functional, cell-based
MCF7 = assay: Cytotoxicity against human MCF7 cells assessed as inhibition of cell viability incubated for 48 hrs by Cell-titer-Glo luminescent cell viability assay; assay type: functional, cell-based
[7] = target: T1, Protein cereblon/Tyrosine-protein kinase ABL1/Breakpoint cluster region protein (Homo sapiens) (UniProt P00519+P11274+Q96SW2); assay: Protac activity at CRBN/BCR-ABL in human K562 cells assessed as reduction in BCR-ABL protein levels pre-treated with ABL inhibitor dasatinib followed by compound addition at 250 nM incubated for 24 hrs by Western blot analysis; assay type: cell-based
T1 sequence (P00519 whole entry, looked up): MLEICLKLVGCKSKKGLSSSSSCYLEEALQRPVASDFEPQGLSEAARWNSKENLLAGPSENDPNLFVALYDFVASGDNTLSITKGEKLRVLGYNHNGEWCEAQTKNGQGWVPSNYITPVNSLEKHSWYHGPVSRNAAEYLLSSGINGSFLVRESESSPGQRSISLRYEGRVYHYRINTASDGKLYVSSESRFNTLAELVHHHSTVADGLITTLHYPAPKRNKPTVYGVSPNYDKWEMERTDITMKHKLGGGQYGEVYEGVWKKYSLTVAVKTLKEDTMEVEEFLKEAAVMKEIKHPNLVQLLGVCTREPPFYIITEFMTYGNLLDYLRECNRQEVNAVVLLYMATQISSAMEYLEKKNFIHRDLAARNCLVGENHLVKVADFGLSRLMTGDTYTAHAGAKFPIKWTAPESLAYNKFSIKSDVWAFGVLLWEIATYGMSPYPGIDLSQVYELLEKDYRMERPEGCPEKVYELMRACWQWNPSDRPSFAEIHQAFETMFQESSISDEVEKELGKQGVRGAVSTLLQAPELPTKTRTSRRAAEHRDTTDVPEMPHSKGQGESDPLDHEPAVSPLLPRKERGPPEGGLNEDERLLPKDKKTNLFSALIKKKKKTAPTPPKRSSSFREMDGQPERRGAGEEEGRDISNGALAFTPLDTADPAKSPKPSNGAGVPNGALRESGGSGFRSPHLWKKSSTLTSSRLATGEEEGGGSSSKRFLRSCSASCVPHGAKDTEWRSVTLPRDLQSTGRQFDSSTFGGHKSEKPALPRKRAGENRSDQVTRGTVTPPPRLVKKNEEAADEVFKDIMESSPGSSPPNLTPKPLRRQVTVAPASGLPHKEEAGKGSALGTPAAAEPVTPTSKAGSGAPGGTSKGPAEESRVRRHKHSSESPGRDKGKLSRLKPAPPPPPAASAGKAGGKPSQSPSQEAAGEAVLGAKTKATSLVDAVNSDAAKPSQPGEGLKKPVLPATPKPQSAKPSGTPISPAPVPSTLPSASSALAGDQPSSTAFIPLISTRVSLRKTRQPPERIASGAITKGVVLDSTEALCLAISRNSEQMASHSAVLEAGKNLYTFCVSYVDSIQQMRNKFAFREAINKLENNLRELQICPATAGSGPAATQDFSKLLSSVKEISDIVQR
T1 sequence (P11274 whole entry, looked up): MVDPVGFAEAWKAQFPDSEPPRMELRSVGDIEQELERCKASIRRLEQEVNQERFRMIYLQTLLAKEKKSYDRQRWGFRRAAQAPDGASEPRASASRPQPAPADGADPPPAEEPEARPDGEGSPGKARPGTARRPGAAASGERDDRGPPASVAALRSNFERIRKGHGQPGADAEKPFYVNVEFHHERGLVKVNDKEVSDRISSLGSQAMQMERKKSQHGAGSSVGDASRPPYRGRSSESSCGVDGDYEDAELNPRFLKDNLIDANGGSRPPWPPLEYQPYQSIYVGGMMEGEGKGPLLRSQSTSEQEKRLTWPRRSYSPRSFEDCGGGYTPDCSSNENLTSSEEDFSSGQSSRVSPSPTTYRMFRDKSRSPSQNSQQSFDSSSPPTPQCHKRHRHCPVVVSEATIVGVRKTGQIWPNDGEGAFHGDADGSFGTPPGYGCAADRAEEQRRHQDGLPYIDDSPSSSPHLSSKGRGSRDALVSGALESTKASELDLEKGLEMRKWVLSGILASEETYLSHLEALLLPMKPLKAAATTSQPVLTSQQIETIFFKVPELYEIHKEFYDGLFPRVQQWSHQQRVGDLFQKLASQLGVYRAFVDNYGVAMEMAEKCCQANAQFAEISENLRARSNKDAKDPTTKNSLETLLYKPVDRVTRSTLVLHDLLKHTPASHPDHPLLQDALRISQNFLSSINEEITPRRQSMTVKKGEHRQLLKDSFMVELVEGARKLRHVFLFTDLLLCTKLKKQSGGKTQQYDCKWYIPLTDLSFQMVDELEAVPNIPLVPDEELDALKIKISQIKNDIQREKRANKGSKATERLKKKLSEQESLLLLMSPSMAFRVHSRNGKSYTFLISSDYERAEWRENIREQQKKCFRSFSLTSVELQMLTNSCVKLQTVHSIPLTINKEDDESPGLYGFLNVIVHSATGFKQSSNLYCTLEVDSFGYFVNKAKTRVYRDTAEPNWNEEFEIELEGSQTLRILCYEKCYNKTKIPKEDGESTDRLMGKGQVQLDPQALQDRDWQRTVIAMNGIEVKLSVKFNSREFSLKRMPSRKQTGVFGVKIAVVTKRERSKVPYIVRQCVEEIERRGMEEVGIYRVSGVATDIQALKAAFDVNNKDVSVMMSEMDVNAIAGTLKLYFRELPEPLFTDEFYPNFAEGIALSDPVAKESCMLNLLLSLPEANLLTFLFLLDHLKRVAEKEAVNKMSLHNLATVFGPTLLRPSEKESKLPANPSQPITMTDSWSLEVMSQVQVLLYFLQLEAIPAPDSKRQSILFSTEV
T1 sequence (Q96SW2 whole entry, looked up): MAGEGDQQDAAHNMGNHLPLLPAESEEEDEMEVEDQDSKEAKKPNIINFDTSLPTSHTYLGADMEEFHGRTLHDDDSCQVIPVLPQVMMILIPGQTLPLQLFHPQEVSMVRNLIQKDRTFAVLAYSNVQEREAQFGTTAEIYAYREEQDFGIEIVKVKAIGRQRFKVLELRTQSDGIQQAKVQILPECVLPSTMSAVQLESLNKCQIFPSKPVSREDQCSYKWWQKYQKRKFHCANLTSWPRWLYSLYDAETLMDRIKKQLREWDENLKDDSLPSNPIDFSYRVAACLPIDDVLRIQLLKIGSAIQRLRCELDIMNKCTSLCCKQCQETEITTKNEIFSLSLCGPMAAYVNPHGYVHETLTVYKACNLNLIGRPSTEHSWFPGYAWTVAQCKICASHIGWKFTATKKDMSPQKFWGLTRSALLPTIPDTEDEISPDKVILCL

[8] = target: T2, Protein cereblon/Tyrosine-protein kinase ABL1 (Homo sapiens) (UniProt P00519+Q96SW2); assay: Protac activity at CRBN/ABL in human K562 cells assessed as reduction in ABL protein levels pre-treated with ABL inhibitor dasatinib followed by compound addition at 250 nM incubated for 24 hrs by Western blot analysis; assay type: cell-based
T2 sequence (P00519 whole entry, looked up): as the sequence (P00519 whole entry, looked up) above
T2 sequence (Q96SW2 whole entry, looked up): as the sequence (Q96SW2 whole entry, looked up) above

[9] = target: T1, Protein cereblon/Tyrosine-protein kinase ABL1/Breakpoint cluster region protein (Homo sapiens); assay: Protac activity at CRBN/BCR-ABL in human K562 cells assessed as reduction in BCR-ABL protein levels pre-treated with lenalidomide followed by compound addition at 250 nM incubated for 24 hrs by Western blot analysis; assay type: cell-based
[10] = target: T2, Protein cereblon/Tyrosine-protein kinase ABL1 (Homo sapiens); assay: Protac activity at CRBN/ABL in human K562 cells assessed as reduction in ABL protein levels pre-treated with lenalidomide followed by compound addition at 250 nM incubated for 24 hrs by Western blot analysis; assay type: cell-based
[11] = target: T1, Protein cereblon/Tyrosine-protein kinase ABL1/Breakpoint cluster region protein (Homo sapiens); assay: Protac activity at CRBN/BCR-ABL in human K562 cells assessed as reduction in BCR-ABL protein levels pre-treated with NEDD8-activating enzyme (NAE) inhibitor MLN4924 followed by compound addition at 250 nM incubated for 24 hrs by Western blot analysis; assay type: cell-based
[12] = target: T2, Protein cereblon/Tyrosine-protein kinase ABL1 (Homo sapiens); assay: Protac activity at CRBN/ABL in human K562 cells assessed as reduction in ABL protein levels pre-treated with NEDD8-activating enzyme (NAE) inhibitor MLN4924 followed by compound addition at 250 nM incubated for 24 hrs by Western blot analysis; assay type: cell-based
[13] = target: T1, Protein cereblon/Tyrosine-protein kinase ABL1/Breakpoint cluster region protein (Homo sapiens); assay: Protac activity at CRBN/BCR-ABL in human K562 cells assessed as reduction in BCR-ABL protein levels at 250 nM incubated for 4 hrs by Western blot analysis; assay type: cell-based; conditions: in the assay text read “10 hrs” for “4 hrs”
Procedure, shortened: (§1)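 Time-course in K562 cells at a fixed 250 nM PROTAC, run separately with the trans and cis forms. Cells were harvested at several time points. BCR-ABL and ABL protein levels were read by Western blot.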

[14] = target: T2, Protein cereblon/Tyrosine-protein kinase ABL1 (Homo sapiens); assay: Protac activity at CRBN/ABL in human K562 cells assessed as reduction in ABL protein levels at 250 nM incubated for 4 hrs by Western blot analysis; assay type: cell-based; procedure, shortened: as §1
[15] = target: T1, Protein cereblon/Tyrosine-protein kinase ABL1/Breakpoint cluster region protein (Homo sapiens); assay: Protac activity at CRBN/BCR-ABL in human K562 cells assessed as reduction in BCR-ABL protein levels at 250 nM incubated for 10 hrs by Western blot analysis; assay type: cell-based; procedure, shortened: as §1
[16] = target: T2, Protein cereblon/Tyrosine-protein kinase ABL1 (Homo sapiens); assay: Protac activity at CRBN/ABL in human K562 cells assessed as reduction in ABL protein levels at 250 nM incubated for 10 hrs by Western blot analysis; assay type: cell-based; procedure, shortened: as §1
[17] = target: T1, Protein cereblon/Tyrosine-protein kinase ABL1/Breakpoint cluster region protein (Homo sapiens); assay: Protac activity at CRBN/BCR-ABL in human K562 cells assessed as reduction in BCR-ABL protein levels at 250 nM incubated for 32 hrs by Western blot analysis; assay type: cell-based; design: scale not given: the % may be the effect or the level left; procedure, shortened: as §1
[18] = target: T2, Protein cereblon/Tyrosine-protein kinase ABL1 (Homo sapiens); assay: Protac activity at CRBN/ABL in human K562 cells assessed as reduction in ABL protein levels at 250 nM incubated for 32 hrs by Western blot analysis; assay type: cell-based; design: scale not given: the % may be the effect or the level left; procedure, shortened: as §1
K562 [19] = assay: Effect on ABL gene expression in human K562 cells at 50 to 500 nM incubated for 36 hrs by RT-qPCR analysis; assay type: ADME, cell-based; conditions: k562, 36 h, 0.5 µM
[20] = target: T1, Protein cereblon/Tyrosine-protein kinase ABL1/Breakpoint cluster region protein (Homo sapiens); assay: Protac activity at CRBN/BCR-ABL in human K562 cells assessed as reduction in BCR-ABL protein levels incubated for 24 hrs followed by exposure to UV-C light every 4 hrs by Western blot analysis; assay type: cell-based
Procedure, shortened: (§2)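 K562 cells were treated with the trans form for 24 h, then moved to fresh medium and split into two groups. One group was exposed to UV-C light every 4 h and harvested. The control group was harvested without irradiation at 0, 4, 8, 12, 16 and 24 h. Proteins were read by Western blot.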

[21] = target: T2, Protein cereblon/Tyrosine-protein kinase ABL1 (Homo sapiens); assay: Protac activity at CRBN/ABL in human K562 cells assessed as reduction in ABL protein levels incubated for 24 hrs followed by exposure to UV-C light every 4 hrs by Western blot analysis; assay type: cell-based; procedure, shortened: as §2
[22] = target: T1, Protein cereblon/Tyrosine-protein kinase ABL1/Breakpoint cluster region protein (Homo sapiens); assay: Protac activity at CRBN/BCR-ABL in human K562 cells assessed as reduction in BCR-ABL protein levels incubated for 24 hrs followed by exposure to white light up to 24 hrs hrs by Western blot analysis; assay type: cell-based
Procedure, shortened: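 Cells were preincubated with the cis form while shielded from light, then moved to fresh medium and exposed to visible light. BCR-ABL was followed over time by Western blot.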

[23] = target: T2, Protein cereblon/Tyrosine-protein kinase ABL1 (Homo sapiens); assay: Protac activity at CRBN/ABL in human K562 cells assessed as reduction in ABL protein levels incubated for 24 hrs followed by exposure to white light up to 24 hrs by Western blot analysis; assay type: cell-based
[24] = target: T2, Protein cereblon/Tyrosine-protein kinase ABL1 (Homo sapiens); assay: Protac activity at CRBN/ABL in human K562 cells assessed as reduction in ABL protein levels incubated for 24 hrs by Western blot analysis
[25] = target: T1, Protein cereblon/Tyrosine-protein kinase ABL1/Breakpoint cluster region protein (Homo sapiens); assay: Protac activity at CRBN/BCR-ABL in human K562 cells assessed as reduction in BCR-ABL protein levels incubated for 24 hrs by Western blot analysis
[26] = target: T2, Protein cereblon/Tyrosine-protein kinase ABL1 (Homo sapiens); assay: Protac activity at CRBN/ABL in human K562 cells assessed as reduction in ABL protein levels at 100 nM incubated for 24 hrs by Western blot analysis
[27] = target: T1, Protein cereblon/Tyrosine-protein kinase ABL1/Breakpoint cluster region protein (Homo sapiens); assay: Protac activity at CRBN/BCR-ABL in human K562 cells assessed as reduction in BCR-ABL protein levels at 100 nM incubated for 24 hrs by Western blot analysis
[28] = Drug metabolism assessed as photoisomerization to cis-isomer after exposure to UV-C light and measured up to 120 mins by UV-visible absorption spectra analysis
[29] = target: T2, Protein cereblon/Tyrosine-protein kinase ABL1 (Homo sapiens); assay: Protac activity at CRBN/ABL in human K562 cells assessed as reduction in ABL protein levels at 500 nM incubated for 24 hrs by Western blot analysis
[30] = target: T1, Protein cereblon/Tyrosine-protein kinase ABL1/Breakpoint cluster region protein (Homo sapiens); assay: Protac activity at CRBN/BCR-ABL in human K562 cells assessed as reduction in BCR-ABL protein levels at 500 nM incubated for 24 hrs by Western blot analysis
[31] = target: T1, Protein cereblon/Tyrosine-protein kinase ABL1/Breakpoint cluster region protein (Homo sapiens); assay: Protac activity at CRBN/BCR-ABL in human K562 cells assessed as reduction in BCR-ABL protein levels at 50 to 250 nM incubated for 24 hrs by Western blot analysis; assay type: cell-based
Procedure, shortened: (§3)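 K562 cells were exposed for 24 h to a concentration gradient of the trans or cis form. BCR-ABL and ABL protein levels were assessed by Western blot in a dose-effect design.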

[32] = target: T2, Protein cereblon/Tyrosine-protein kinase ABL1 (Homo sapiens); assay: Protac activity at CRBN/ABL in human K562 cells assessed as reduction in ABL protein levels at 50 to 250 nM incubated for 24 hrs by Western blot analysis; assay type: cell-based; procedure, shortened: as §3

**Q.** For `Cc1nc(Nc2ncc(C(=O)Nc3c(C)cccc3Cl)s2)cc(N2CCN(CCCCOc3ccc(/N=N/c4ccc(C(=O)Nc5cccc6c5CN(C5CCC(=O)NC5=O)C6=O)cc4)cc3)CC2)n1` (stereo unspecified), which Drug metabolism [1] is on record?
**A.** Its Drug metabolism is “Metabolite detected”.

**Q.** What about the Drug metabolism [2] of the same compound?
**A.** The Drug metabolism was “Metabolite detected”.

**Q.** What about the t1/2 [3] of the same compound?
**A.** The t1/2 was 10.3 h.

**Q.** And the Stability [4]?
**A.** Its Stability is “Stable”.

**Q.** What about the IC50 (K562 [5]) of the same compound?
**A.** Its IC50 is 0.068 µM.

**Q.** What about the EC50 (K562 [6]) of the same compound?
**A.** The EC50 was 0.028 µM.

**Q.** And the Activity (A549)?
**A.** Its Activity is “inactive”.

**Q.** And the Activity (HCT-116)?
**A.** The Activity was “inactive”.

**Q.** And the Activity (MCF7)?
**A.** Its Activity is “inactive”.

**Q.** And the Activity [7]?
**A.** The Activity was “inactive”.

**Q.** And the Activity [8]?
**A.** Its Activity is “inactive”.

**Q.** And the Activity [9]?
**A.** The Activity was “inactive”.

**Q.** What about the Activity [10] of the same compound?
**A.** The Activity was “inactive”.

**Q.** What about the Activity [11] of the same compound?
**A.** Its Activity is “inactive”.

**Q.** And the Activity [12]?
**A.** The Activity was “inactive”.

**Q.** What about the Activity [13] of the same compound?
**A.** The Activity was “Active”.

**Q.** What about the Activity [14] of the same compound?
**A.** Its Activity is “Active”.

**Q.** And the Activity [15]?
**A.** Its Activity is “Active”.

**Q.** What about the Activity [16] of the same compound?
**A.** Its Activity is “Active”.

**Q.** And the Activity [17]?
**A.** The Activity was over 90%.

**Q.** And the Activity [18]?
**A.** The Activity was over 90%.

**Q.** And the Activity (K562 [19])?
**A.** The Activity was “Non-Toxic”.

**Q.** What about the Activity [20] of the same compound?
**A.** Its Activity is “inactive”.

**Q.** And the Activity [21]?
**A.** The Activity was “inactive”.

**Q.** What about the Activity [22] of the same compound?
**A.** Its Activity is “Active”.

**Q.** What about the Activity [23] of the same compound?
**A.** Its Activity is “Active”.

**Q.** And the Activity [24]?
**A.** The Activity was “Dose-dependent effect”.

**Q.** And the Activity [25]?
**A.** The Activity was “Dose-dependent effect”.

**Q.** And the Activity [26]?
**A.** Its Activity is “Active”.

**Q.** What about the Activity [27] of the same compound?
**A.** Its Activity is “Active”.

**Q.** What about the Drug metabolism [28] of the same compound?
**A.** Its Drug metabolism is “Metabolite detected”.

**Q.** Which results are given for `Cc1nc(Nc2ncc(C(=O)Nc3c(C)cccc3Cl)s2)cc(N2CCN(CCCCOc3ccc(/N=N\c4ccc(C(=O)Nc5cccc6c5CN(C5CCC(=O)NC5=O)C6=O)cc4)cc3)CC2)n1` (stereo unspecified)?
**A.** Activity [17]: inactive; Activity [18]: inactive; Activity ([22]; TDE = time-dependent effect): Tde; Activity ([23]; TDE = time-dependent effect): Tde; Activity [29]: inactive; Activity [30]: inactive

**Q.** Which results are given for `Cc1nc(Nc2ncc(C(=O)Nc3c(C)cccc3Cl)s2)cc(N2CCN(CCCCOc3ccc(/N=N/c4ccc(C(=O)Nc5cccc6c5CN(C5CCC(=O)N(C)C5=O)C6=O)cc4)cc3)CC2)n1` (single isomer, unassigned; (-))?
**A.** Activity [31]: inactive; Activity [32]: inactive

**Q.** What does the source list for `Cc1nc(Nc2ncc(C(=O)Nc3c(C)cccc3Cl)s2)cc(N2CCN(CCOc3ccc(/N=N/c4ccc(C(=O)Nc5cccc6c5CN(C5CCC(=O)NC5=O)C6=O)cc4)cc3)CC2)n1` (stereo unspecified)?
**A.** Activity [26]: Active; Activity [27]: Active
